Screening results (PubChem)
Rows were chosen to be rich in hits. Some 1.5% of all compounds tested hit in one or more screens of this group.
CXCR6 block – CXCR6 (human) receptor inhibition; O00574; CHO-K1 PathHunter CXCR6 beta-arrestin, luminescence; inhibition, % at 20 µM; 0.36% of 360,000 active; AID 602244; in the data active means inhibition above about 34%, passing the limit was not always enough;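 further: antagonist mode with CXCL16 agonist at 10 nM final; 0% = 10 nM CXCL16 with DMSO and 100% = unstimulated wells without agonist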
APJ ag – agonists of human APJ apelin receptor. P35414. activation, % at 20 µM. AID 2520. CHO-K1 APJ PathHunter beta-arrestin, luminescence; 0% DMSO wells, 100% apelin. 0.11% of 330,000 active;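 active means activation more than six SD over the plate average, tested at 20 µM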;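 further: 0% = DMSO alone and 100% = apelin-13 at 10 nM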
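Test system: CHO-K1 APJ beta-arrestin complementation cell line. Amount: cell density 1000 per well. Controls: DMSO negative, 10 nM Apelin-13 positive. Signal: luminescent beta-gal fragment complementation, chemiluminescent substrate. Read-out basis: agonist-driven arrestin binding to APJ. Timing: compound stimulation 90 min at 25 °C, detection 60 min.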
CCR6 antagonist – CCR6 (human) receptor antagonism; CHO-K1 CCR6 PathHunter beta-arrestin, luminescence, CCL20-stimulated; inhibition, % at 20 µM; 0.49% of 340,000 active; AID 493098;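 active means compounds whose inhibition of the agonist-driven luminescence signal at 20 µM reaches about 50%, limit read from the data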;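 further: cells stimulated with CCL20 at 14 nM final; plate controls were DMSO with CCL20 for no effect and DMSO without agonist for full effect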
APJ antag – antagonists of human APJ apelin receptor; P35414; 0.32% of 330,000 active; inhibition, % at 20 µM; CHO-K1 APJ beta-arrestin complementation, luminescence;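 active means inhibition above about 40% at 20 µM, limit read from the data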;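 further: cells challenged with 10 nM apelin-13 agonist together with compound; plate controls were apelin-13 plus DMSO wells for no effect and DMSO wells lacking apelin-13 for full effect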
EBI2 block – EBI2 (human) antagonism | EBI2 beta-arrestin recruitment, luminescence, 7a,25-OHC stimulated | inhibition, % at 5 µM | 0.81% of 360,000 active; in the data active means inhibition above about 38%;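 further: enzyme fragment complementation signal reports receptor beta-arrestin coupling in cells; 0% = agonist plus DMSO wells and 100% = wells without agonist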
Target sequence (P32249 whole entry, looked up, the tested form may be a part): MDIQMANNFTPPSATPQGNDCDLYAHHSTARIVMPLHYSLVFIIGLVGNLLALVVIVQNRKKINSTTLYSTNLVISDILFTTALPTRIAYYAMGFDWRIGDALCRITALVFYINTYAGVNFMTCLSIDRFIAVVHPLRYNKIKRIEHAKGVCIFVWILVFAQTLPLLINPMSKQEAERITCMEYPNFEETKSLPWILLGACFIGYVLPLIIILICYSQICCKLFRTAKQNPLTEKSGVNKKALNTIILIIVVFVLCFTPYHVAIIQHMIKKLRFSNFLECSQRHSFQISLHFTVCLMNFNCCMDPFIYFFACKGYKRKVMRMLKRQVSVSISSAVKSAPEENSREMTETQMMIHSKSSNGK
EBI2 antag conf – confirmation of human EBI2 receptor antagonists. 29% of 2,400 active. inhibition, % at 5 µM. shares compounds with EBI2 block. EBI2 beta-arrestin luminescence, 7a,25-OHC antagonism. AID 651997;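 active means inhibition of at least 50%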
EBI2 agonist – activates EBI2, counter-screen for EBI2 antagonists; shares compounds with EBI2 block; EBI2-expressing cells, agonist mode, luminescence, 60 min; 0% vehicle, 100% 7α,25-dihydroxycholesterol control; activation, % at 5 µM; 2,400 tested, under 10 active;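 active means activation of at least 50%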
bGal counter – counter-screen for EBI2 antagonists: E. coli beta-galactosidase inhibition; 1% of 2,400 active; purified beta-galactosidase, luminescent Galacton Star, 15 min; shares compounds with EBI2 block; inhibition, % at 5 µM;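 active means replicate-average signal at least 3 plate SD below neutral wells, shown as high inhibition, flagging enzyme-inhibiting false positives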;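 further: 0% = DMSO wells with enzyme and 100% = wells lacking enzyme; higher means stronger loss of beta-gal luminescence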
* marks the source's active call; other numbers are inactive results; x = not tested or not shown.

SMILES	CXCR6 block	APJ ag	CCR6 antagonist	APJ antag	EBI2 block	EBI2 antag conf	EBI2 agonist	bGal counter
Cc1noc(C)c1NC(=O)Nc1cccc2c1O[C@H](CN(C)S(C)(=O)=O)[C@@H](C)CN([C@H](C)CO)C2=O	5.1	-2.0	-2.3	4.3	-7.0	x	x	x
CN(C)c1ccc(/C=C2\Oc3ccc(C#Cc4cccc(N)c4)cc3C2=O)cc1	-17.7	-1.0	-17.6	-25.7	-8.2	x	x	x
Cc1ccc2[nH]c(C(=O)N3CCN(C(c4ccccc4)c4ccccc4)CC3)cc2c1	2.2	-2.2	8.6	-4.3	89.2*	86.3*	-0.8	-11.3
COc1ccc(C=NNc2nc3ccccc3s2)cc1	-3.5	x	-16.3	x	-2.5	x	x	x
COc1cc(/C=C(\C#N)C(N)=O)ccc1OS(=O)(=O)c1ccc(C)cc1	4.2	-3.5	17.4	-22.2	52.4*	56.2*	1.4	-6.8
COc1ccc([C@H]2CC(=O)C=C(c3cc(F)ccc3OC)C2)cc1	5.1	-4.7	17.3	10.6	18.7	x	x	x
COc1ccc2nccc(/C=C/c3ccnc4ccc(OC)cc34)c2c1	-4.5	-3.2	7.6	8.0	37.8*	-2.6	-0.3	-8.6
Cc1ccc(NC(=O)CCC(=O)OCC(=O)c2ccc(Oc3ccc([N+](=O)[O-])cc3)cc2)cc1	6.0	-3.1	7.5	12.1	6.3	x	x	x
Cc1cccc(N(C)c2ncnc3onc(-c4ccc(F)cc4)c23)c1C	-6.5	2.2	9.1	-48.7	62.5*	26.9	-1.9	-7.2
CNC(=S)Nc1ccc(OCc2ccccc2)cc1	-11.2	-2.5	10.9	8.8	-1.2	x	x	x
C=CCc1cccc(CNc2nc3ccccc3n2CCN2CCOCC2)c1O	24.7	-4.0	13.9	-24.4	83.4*	84.4*	-0.5	7.3
CC(=O)NN1C(=O)/C(=C2/Sc3ccc(Cl)cc3N2C)SC1=S	3.7	-4.7	11.2	21.4	0.1	x	x	x
COc1cccc(-c2cc(C(=O)N3CCN(Cc4ccccc4)CC3)no2)c1	-0.9	-5.7	-7.7	-12.4	51.1*	28.8	-0.4	-8.0
COc1ccccc1N1CCN(C(=O)c2cc3cc(F)ccc3[nH]2)CC1	-5.5	-2.3	0.0	10.7	87.1*	58.4*	1.6	3.9
Cc1cc(Cl)cc(C)c1OCC(=O)N1CCN(c2ncccn2)CC1	4.8	-0.8	2.8	-1.2	75.7*	42.2	-1.5	-15.7
Nc1[nH]c(C(=O)c2ccccc2)c(-c2ccccc2C(F)(F)F)c1C(=O)c1cccs1	7.1	x	x	x	44.7*	20.2	-0.8	-7.4
CCc1ccc(C(=O)NN(C(=O)c2ccc(CC)cc2)C(C)(C)C)cc1	3.7	0.1	0.9	-1.1	-12.1	x	x	x
O=C(c1cc2ccccc2o1)N1CCN(Cc2ccc3c(c2)OCO3)CC1	-1.5	-0.9	5.8	9.8	70.2*	37.1	1.3	5.9
COc1ccc(CNC(=O)c2cccc(-c3ccc(C)c4ccccc34)n2)cc1	2.3	-6.0	3.0	10.5	-4.8	x	x	x
Cc1ccc(SCC2(O)CCN(C(=O)c3ccc(Cl)cc3)CC2)cc1	-8.6	1.9	39.2	-7.8	47.1*	46.2	-1.2	-18.6
O=C(c1cc2cc(Cl)ccc2[nH]1)N1CCN(C(=O)c2ccco2)CC1	-4.9	4.0	-8.7	-10.0	72.7*	48.7	-1.4	-7.4
O=C(Nc1nnc(C2CC2)s1)c1ccncc1	-16.6	-0.5	16.1	-5.1	1.3	x	x	x
CCCCC1=CC2=CC(=O)C(C)(OC(=O)CC)C(=O)C2=CN1Cc1ccccc1 (stereo not drawn)	-11.2	17.1	-9.8	-26.1	-9.6	x	x	x
CCCOc1ccc(C2C(=O)N(C3CCCCC3)CC(=O)N2CCCOCC)cc1OC (stereo not drawn)	-5.9	-5.8	-3.8	-4.0	-4.9	x	x	x
O=[N+]([O-])c1ccc(N2CCCCC2)cc1NCCOc1ccccc1	8.6	-1.8	19.9	27.5	44.5*	34.8	-1.2	-9.7
